{"source": "ChEMBL document CHEMBL1138476", "about": "(J Med Chem, 2009)", "key": {"[1]": {"biological_target": "T1, Corticotropin-releasing factor receptor 1 (Rattus norvegicus, UniProt P35353)", "T1 sequence (P35353 whole entry)": "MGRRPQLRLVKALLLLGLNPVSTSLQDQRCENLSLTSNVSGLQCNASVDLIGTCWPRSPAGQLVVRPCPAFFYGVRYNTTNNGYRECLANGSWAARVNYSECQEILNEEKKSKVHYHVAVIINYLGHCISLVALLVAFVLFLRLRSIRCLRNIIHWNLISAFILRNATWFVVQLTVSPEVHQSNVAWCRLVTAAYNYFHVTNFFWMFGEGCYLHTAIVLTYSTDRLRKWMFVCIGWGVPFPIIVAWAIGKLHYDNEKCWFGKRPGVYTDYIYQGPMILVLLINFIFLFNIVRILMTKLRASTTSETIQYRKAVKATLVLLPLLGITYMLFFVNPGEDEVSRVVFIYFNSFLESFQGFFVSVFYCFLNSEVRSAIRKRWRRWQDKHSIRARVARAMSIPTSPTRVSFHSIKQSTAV", "assay": "Antagonist activity at CRF1 receptor in rat pituitary cells assessed as inhibition of CRF-mediated ACTH production", "type": "functional, cell-based, Pituitary gland cell"}, "Rattus norvegicus [2]": {"test_system": "Rattus norvegicus", "assay": "Toxicity in rat assessed as total distance traveled at 30 mg/kg, po after 1 hr by spontaneous locomotor test", "type": "functional", "how_it_was_run": "(§1)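 Rat spontaneous locomotor activity test with oral dosing in 0.25% Methocel 1 h before testing, at doses up to 100 mg/kg. Values are mean ± SEM, with N rats per group, compared with the vehicle (zero-dose) group.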"}, "[3]": {"assay": "Half life in Beagle dog at 1 mg/kg, po by cassette dosing", "type": "ADME, organism-based, Canis lupus familiaris", "design": "dose 1 mg/kg, route oral", "details": "in vivo"}, "Canis familiaris [4]": {"test_system": "Canis familiaris", "assay": "Effect on respiratory function in spontaneously breathing mongrel dog assessed as change in mean arterial pressure at 5 mg/kg after intravenous infusion for 6 mins (RVb= 1.5+/-0.9 %)", "type": "functional, Canis lupus familiaris, Artery"}, "Rattus norvegicus [5]": {"test_system": "Rattus norvegicus", "assay": "Anxiolytic activity in rat assessed as increase in time spent on open arm at 18 mg/kg, po by elevated plus-maze test", "type": "functional, organism-based", "design": "dose 18 mg/kg", "how_it_was_run": "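Rat elevated plus maze: percent of test time spent in the open arms. Oral dosing in 0.25% Methocel 60 min before testing; n = 12 per dose, mean ± SEM. Analysed by ANOVA followed by Fisher's LSD comparisons against vehicle.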"}, "[6]": {"assay": "Plasma concentration in dog at 3 mg/kg after […]", "type": "ADME, organism-based, Canis lupus familiaris", "design": "dose 3 mg/kg, route intravenous", "details": "iv"}, "Rattus norvegicus [7]": {"test_system": "Rattus norvegicus", "assay": "Ex vivo receptor occupancy of CRF receptor in rat brain at 30 mg/kg, po by [125I]sauvagine binding and autoradiography relative to control", "type": "functional", "how_it_was_run": "(§2)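 Rats were given 0.3, 1, 3, 10 or 30 mg/kg po in 0.25% Methocel 60 min before sacrifice. Brains were removed, sectioned and frozen at −80 °C. Ex vivo CRF receptor binding gave occupancy relative to vehicle-treated rats, reported as mean ± SEM.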"}, "[8]": {"biological_target": "T2, Substance-K receptor (Homo sapiens) (UniProt P21452)", "T2 sequence (whole entry)": "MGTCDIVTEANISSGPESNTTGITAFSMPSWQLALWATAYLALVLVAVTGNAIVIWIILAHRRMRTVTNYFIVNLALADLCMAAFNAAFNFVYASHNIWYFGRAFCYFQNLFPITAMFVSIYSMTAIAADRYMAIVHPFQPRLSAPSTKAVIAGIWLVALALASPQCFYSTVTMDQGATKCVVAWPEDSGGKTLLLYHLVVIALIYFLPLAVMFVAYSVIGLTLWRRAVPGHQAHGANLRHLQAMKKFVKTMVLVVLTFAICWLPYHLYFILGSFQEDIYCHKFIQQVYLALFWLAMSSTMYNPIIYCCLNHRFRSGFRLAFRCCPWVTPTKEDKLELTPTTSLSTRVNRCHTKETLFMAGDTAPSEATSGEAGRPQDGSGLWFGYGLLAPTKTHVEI", "assay": "Inhibition of ligand binding in neurokinin 2 receptor", "design": "scale not given: the % may be the effect or the level left", "how_it_was_run": "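Screened at 10^-7 and 10^-5 M for binding inhibition, then taken to a dose–response on the human neurokinin 2 receptor. IC50 is based on two experiments.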"}, "Canis familiaris [9]": {"test_system": "Canis familiaris", "assay": "Effect on respiratory function in spontaneously breathing mongrel dog assessed as change in airway resistance at 5 mg/kg after intravenous infusion for 6 mins (RVb= 3.9+/-4.7 %)", "type": "functional, Canis lupus familiaris"}, "Canis familiaris [10]": {"test_system": "Canis familiaris", "assay": "Effect on respiratory function in spontaneously breathing mongrel dog assessed as change in heart rate at 5 mg/kg after intravenous infusion for 60 mins (RVb= -0.9+/-5.8 %)", "type": "functional, Canis lupus familiaris"}, "Canis familiaris [11]": {"test_system": "Canis familiaris", "assay": "Effect on respiratory function in spontaneously breathing mongrel dog assessed as change in pulmonary compliance at 5 mg/kg after intravenous infusion for 15 mins (RVb= 0.8+/-2.0 %)", "type": "functional, Canis lupus familiaris"}, "Canis familiaris [12]": {"test_system": "Canis familiaris", "assay": "Effect on respiratory function in spontaneously breathing mongrel dog assessed as change in pulmonary compliance at 5 mg/kg after intravenous infusion for 30 mins (RVb= -2.8+/-4.0 %)", "type": "functional, Canis lupus familiaris"}, "Rattus norvegicus [13]": {"test_system": "Rattus norvegicus", "assay": "Effect on acute renal function in rat assessed as change in urine potassium level per 100 gm body weight at 30 mg/kg, po (RVb= 60.3+/-11.1 mg/dl)", "type": "functional"}, "Rattus norvegicus [14]": {"test_system": "Rattus norvegicus", "assay": "Ex vivo receptor occupancy of CRF receptor in rat brain at 3 mg/kg, po by [125I]sauvagine binding and autoradiography relative to control", "type": "functional", "how_it_was_run": "as §2"}, "[15]": {"assay": "Cmax in rat at 5 mg/kg, po", "type": "ADME, organism-based", "design": "dose 5 mg/kg, route oral", "details": "in vivo", "how_it_was_run": "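Rats (n = 3) received 1 mg/kg iv in 10% DMAC, 70% propylene glycol and deionized water, or 5 mg/kg orally in 0.5% methylcellulose.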"}, "Rattus norvegicus [16]": {"test_system": "Rattus norvegicus", "assay": "Toxicity in rat assessed as total distance traveled at 3 mg/kg, po after 1 hr by spontaneous locomotor test", "type": "organism-based", "design": "dose 3 mg/kg, route oral", "details": "in vivo", "how_it_was_run": "as §1"}, "[17]": {"assay": "Plasma concentration in spontaneously breathing dog at 5 mg/kg, iv after 60 mins", "type": "ADME, organism-based, Canis lupus familiaris", "design": "dose 5 mg/kg, route intravenous", "how_it_was_run": "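Spontaneously breathing, barbiturate-anesthetized mongrel dogs (n = 4) infused iv at 5.0 mg/kg over 6 min. Total pooled plasma concentrations taken at 6, 15, 30 and 60 min.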"}, "[18]": {"assay": "Cmax in Beagle dog at 1 mg/kg, po by cassette dosing", "type": "ADME, organism-based, Canis lupus familiaris", "design": "dose 1 mg/kg, route oral", "details": "in vivo"}, "[19]": {"assay": "Oral bioavailability in chimpanzee at 1 mg/kg", "type": "ADME, organism-based, Pan troglodytes", "details": "in vivo", "how_it_was_run": "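Two alert chimpanzees were given 1 mg/kg po as a 1 mg/mL suspension in 50:50 (v/v) 0.5% methylcellulose and Tang orange juice containing 1% Tween-80. EDTA blood was taken predose and at 2–96 h. Bioavailability was calculated against a 0.5 mg/kg iv dose given to one animal.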"}, "[20]": {"assay": "AUC in Beagle dog at 1 mg/kg, po by cassette dosing", "type": "ADME, organism-based, Canis lupus familiaris", "design": "dose 1 mg/kg, route oral", "details": "plasma"}, "Canis familiaris [21]": {"test_system": "Canis familiaris", "assay": "Effect on respiratory function in spontaneously breathing mongrel dog assessed as change in minute volume at 5 mg/kg after intravenous infusion for 15 mins (RVb= -4.7+/-3.4 %)", "type": "functional, Canis lupus familiaris"}, "Canis familiaris [22]": {"test_system": "Canis familiaris", "assay": "Effect on respiratory function in spontaneously breathing mongrel dog assessed as change in minute volume at 5 mg/kg after intravenous infusion for 6 mins (RVb= -3.6+/-7.5 %)", "type": "functional, Canis lupus familiaris"}, "Canis familiaris [23]": {"test_system": "Canis familiaris", "assay": "Effect on respiratory function in spontaneously breathing mongrel dog assessed as change in intrapleural pressure at 5 mg/kg after intravenous infusion for 60 mins (RVb= 18.5+/-19.9 %)", "type": "functional, Canis lupus familiaris"}, "Canis familiaris [24]": {"test_system": "Canis familiaris", "assay": "Effect on respiratory function in spontaneously breathing mongrel dog assessed as change in respiration rate at 5 mg/kg after intravenous infusion for 30 mins (RVb= -4.5+/-8.2 %)", "type": "functional, Canis lupus familiaris"}}, "note": "Active and inactive are the calls of the source. The calls are words filed in the database; no cut-off is given here."}
{"compound": "CC[C@@H](C)Nc1nc(C)nc2c(-c3ccc(OC)nc3C)c(C)nn12", "note": "[PEXACERFONT]", "values": [{"measurement": "IC50", "setting": "[1]", "result": 129, "unit": "nM"}, {"measurement": "Activity", "setting": "Rattus norvegicus [2]", "result": 4846, "unit": "cm"}, {"measurement": "half-life", "setting": "[3]", "result": 10.7, "unit": "h"}, {"measurement": "Activity", "setting": "Canis familiaris [4]", "result": 3.8, "unit": "%"}, {"measurement": "Activity", "setting": "Rattus norvegicus [5]", "result": "Active"}, {"measurement": "concentration at 0.5 h", "setting": "[6]", "result": 1290, "unit": "nM"}, {"measurement": "Activity", "setting": "Rattus norvegicus [7]", "result": 85, "unit": "%"}, {"measurement": "Activity", "setting": "[8]", "result": 80, "unit": "%"}, {"measurement": "Activity", "setting": "Canis familiaris [9]", "result": 15.3, "unit": "%"}, {"measurement": "Activity", "setting": "Canis familiaris [10]", "result": -2.3, "unit": "%"}, {"measurement": "Activity", "setting": "Canis familiaris [11]", "result": -2.2, "unit": "%"}, {"measurement": "Activity", "setting": "Canis familiaris [12]", "result": -22.3, "unit": "%"}, {"measurement": "Activity", "setting": "Rattus norvegicus [13]", "result": 32.1, "unit": "mg/dL"}, {"measurement": "Activity", "setting": "Rattus norvegicus [14]", "result": 59, "unit": "%"}, {"measurement": "Cmax", "setting": "[15]", "result": 1260, "unit": "nM"}, {"measurement": "Activity", "setting": "Rattus norvegicus [16]", "result": 5639, "unit": "cm"}, {"measurement": "concentration at 1 h", "setting": "[17]", "result": 229, "unit": "nM"}, {"measurement": "Cmax", "setting": "[18]", "result": 301, "unit": "nM"}, {"measurement": "bioavailability", "setting": "[19]", "result": 49, "unit": "%"}, {"measurement": "AUC", "setting": "[20]", "result": 2.02, "unit": "µM·h"}, {"measurement": "Activity", "setting": "Canis familiaris [21]", "result": 0.6, "unit": "%"}, {"measurement": "Activity", "setting": "Canis familiaris [22]", "result": 28.1, "unit": "%"}, {"measurement": "Activity", "setting": "Canis familiaris [23]", "result": 0.7, "unit": "%"}, {"measurement": "Activity", "setting": "Canis familiaris [24]", "result": -32.5, "unit": "%"}]}
